ChEMBL document CHEMBL4152327, “Homopiperazine-rhodamine B adducts of triterpenoic acids are strong mitocans” (Eur J Med Chem, 2018)

Key:
[1] = system: A-375; assay: Cytotoxicity against human A375 cells after 96 hrs by SRB assay; format: functional, cell-based; settings: A-375, 96 h
How it was run: (§1)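 SRB assay; cells exposed to compound for 96 h. EC50 in µM averaged from three independent experiments, each in triplicate, with 95% confidence interval and mean ± standard mean error. Assay cut-off 30 µM.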

[2] = system: A2780; assay: Cytotoxicity against human A2780 cells after 96 hrs by SRB assay; format: functional, cell-based; settings: A2780, 96 h; how it was run: as §1
[3] = system: HT-29; assay: Cytotoxicity against human HT-29 cells after 96 hrs by SRB assay; format: functional, cell-based; settings: HT-29, 96 h; how it was run: as §1
[4] = system: MCF7; assay: Cytotoxicity against human MCF7 cells after 96 hrs by SRB assay; format: functional, cell-based; settings: MCF7, 96 h; how it was run: as §1
[5] = system: NIH3T3; assay: Cytotoxicity against mouse NIH/3T3 cells after 96 hrs by SRB assay; format: cell-based; settings: NIH3T3, 96 h; how it was run: as §1
[6] = system: SW-1736; assay: Cytotoxicity against human SW1736 cells after 96 hrs by SRB assay; format: functional, cell-based; settings: SW-1736, 96 h; how it was run: as §1
[7] = Drug uptake in mitochondria of human A2780 cells at 100 nM after 24 hrs by rhodamine 123 staining-based fluorescence microscopic method; format: ADME; settings: a2780, 24 h, 0.1 µM
How it was run: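 A2780 cells, about 1·10^6 per 25 cm² flask, grown 24 h, then given fresh medium containing compound for 24 h (blank medium as control). Cells collected, centrifuged at 1200 rpm and 4 °C, washed in PBS, then mixed with Hoechst 33342/Rhodamine 123 solution (10 µg/ml). Incubated 30 min at 37 °C in the dark, washed, and viewed by epifluorescence microscopy.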

[8] = Selectivity index, ratio of EC50 for mouse NIH/3T3 cells to EC50 for human A2780 cells; format: toxicity; settings: NIH/3T3 cells and A2780 cells, read-out: Ratio EC50

**Q.** With CC(=O)O[C@@H]1CC[C@@]2(C)[C@@H](CC[C@]3(C)[C@@H]2C(=O)C=C2[C@@H]4[C@@H](C)[C@H](C)CC[C@]4(C)CC[C@]23C)[C@@]1(C)C(=O)N1CCCNCC1 as the compound, how does the EC50 [1] read?
**A.** 3.21 µM

**Q.** And the EC50 [2]?
**A.** 2.85 µM

**Q.** And the EC50 [3]?
**A.** 1.99 µM

**Q.** And the EC50 [4]?
**A.** 2.41 µM

**Q.** What about the EC50 [5] of the same compound?
**A.** 0.9 µM

**Q.** For C=C(C)[C@@H]1CC[C@]2(C(=O)N3CCCNCC3)CC[C@]3(C)[C@H](CC[C@@H]4[C@@]5(C)CC[C@H](OC(C)=O)C(C)(C)[C@@H]5CC[C@]43C)[C@@H]12, which EC50 [2] is on record?
**A.** 1.61 µM

**Q.** What about the EC50 [3] of the same compound?
**A.** 1.47 µM

**Q.** And the EC50 [4]?
**A.** 1.52 µM

**Q.** And the EC50 [5]?
**A.** 1.05 µM

**Q.** And the EC50 [6]?
**A.** 1.84 µM

**Q.** Which EC50 [1] does the source give for CC(=O)O[C@@H]1CC[C@@]2(C)[C@@H](CC[C@]3(C)[C@@H]2C(=O)C=C2[C@@H]4[C@@H](C)[C@H](C)CC[C@]4(C)CC[C@]23C)[C@@]1(C)C(=O)NCc1ccccc1 here?
**A.** 13.7 µM

**Q.** And the EC50 [2]?
**A.** 10.8 µM

**Q.** And the EC50 [3]?
**A.** 20.2 µM

**Q.** And the EC50 [4]?
**A.** 9.8 µM

**Q.** What about the EC50 [5] of the same compound?
**A.** 28.1 µM

**Q.** Which EC50 [1] does the source give for CCN(CC)c1ccc2c(-c3ccccc3C(=O)N3CCCN(C(=O)[C@]4(C)[C@@H]5CC[C@]6(C)[C@H](C(=O)C=C7[C@@H]8[C@@H](C)[C@H](C)CC[C@]8(C)CC[C@]76C)[C@@]5(C)CC[C@H]4OC(C)=O)CC3)c3ccc(=[N+](CC)CC)cc-3oc2c1 here?
**A.** 0.51 µM

**Q.** And the EC50 [2]?
**A.** 0.45 µM

**Q.** And the EC50 [3]?
**A.** 0.5 µM

**Q.** And the EC50 [4]?
**A.** 0.39 µM

**Q.** What about the EC50 [5] of the same compound?
**A.** 0.4 µM

**Q.** With CCN(CC)c1ccc2c(-c3ccccc3C(=O)N3CCCN(C(=O)[C@@]4(C)CC[C@]5(C)CC[C@]6(C)C(=CC(=O)[C@@H]7[C@@]8(C)CC[C@H](OC(C)=O)C(C)(C)[C@@H]8CC[C@]76C)[C@@H]5C4)CC3)c3ccc(=[N+](CC)CC)cc-3oc2c1 as the compound, how does the EC50 [1] read?
**A.** 0.76 µM

**Q.** What about the EC50 [2] of the same compound?
**A.** 0.22 µM

**Q.** And the EC50 [3]?
**A.** 0.28 µM

**Q.** And the EC50 [4]?
**A.** 0.22 µM

**Q.** And the EC50 [5]?
**A.** 0.33 µM

**Q.** What about the EC50 [6] of the same compound?
**A.** 0.22 µM

**Q.** With CC(=O)O[C@H]1CC[C@]2(C)[C@H]3CC=C4[C@@H]5CC(C)(C)CC[C@]5(C(=O)N5CCCNCC5)CC[C@@]4(C)[C@]3(C)CC[C@H]2C1(C)C as the compound, how does the EC50 [1] read?
**A.** 2.3 µM

**Q.** And the EC50 [2]?
**A.** 2.31 µM

**Q.** What about the EC50 [3] of the same compound?
**A.** 1.3 µM

**Q.** What about the EC50 [4] of the same compound?
**A.** 1.5 µM

**Q.** And the EC50 [5]?
**A.** 1.23 µM

**Q.** And the EC50 [6]?
**A.** 3.25 µM

**Q.** With CCN(CC)c1ccc2c(-c3ccccc3C(=O)O[C@@H]3CC[C@@]4(C)[C@@H](CC[C@]5(C)[C@@H]4C(=O)C=C4[C@@H]6[C@@H](C)[C@H](C)CC[C@]6(C)CC[C@]45C)[C@@]3(C)C(=O)OC)c3ccc(=[N+](CC)CC)cc-3oc2c1 as the compound, how does the EC50 [1] read?
**A.** 0.36 µM

**Q.** And the EC50 [2]?
**A.** 0.3 µM

**Q.** And the EC50 [3]?
**A.** 0.29 µM

**Q.** What about the EC50 [4] of the same compound?
**A.** 0.23 µM

**Q.** What about the EC50 [5] of the same compound?
**A.** 0.19 µM

**Q.** What does the source list for C[C@H]1[C@H](C)CC[C@]2(C)CC[C@]3(C)C(=CC(=O)[C@@H]4[C@@]5(C)CC[C@@H](O)[C@](C)(C(=O)OCc6ccccc6)[C@@H]5CC[C@]43C)[C@H]12?
**A.** EC50 [1]: 24.8 µM; EC50 [2]: 30.1 µM; EC50 [3]: 28.8 µM; EC50 [4]: 26.4 µM; EC50 [5]: > 30 µM; EC50 [6]: 24.8 µM

**Q.** Which EC50 [1] does the source give for CCN(CC)c1ccc2c(-c3ccccc3C(=O)O[C@H]3CC[C@@]4(C)[C@@H](CC[C@]5(C)[C@@H]4C(=O)C=C4[C@@H]6[C@@H](C)[C@H](C)CC[C@]6(C)CC[C@]45C)[C@@]3(C)C(=O)NCc3ccccc3)c3ccc(=[N+](CC)CC)cc-3oc2c1 here?
**A.** 0.59 µM

**Q.** What about the EC50 [2] of the same compound?
**A.** 0.53 µM

**Q.** What about the EC50 [3] of the same compound?
**A.** 0.55 µM

**Q.** And the EC50 [4]?
**A.** 0.49 µM

**Q.** And the EC50 [5]?
**A.** 0.4 µM

**Q.** With CC(=O)O[C@H]1CC[C@]2(C)[C@H]3CC=C4[C@@H]5[C@@H](C)[C@H](C)CC[C@]5(C(=O)N5CCCNCC5)CC[C@@]4(C)[C@]3(C)CC[C@H]2C1(C)C as the compound, how does the EC50 [1] read?
**A.** 1.95 µM

**Q.** What about the EC50 [2] of the same compound?
**A.** 2.21 µM

**Q.** What about the EC50 [3] of the same compound?
**A.** 1.88 µM

**Q.** What about the EC50 [4] of the same compound?
**A.** 1.61 µM

**Q.** And the EC50 [5]?
**A.** 1.81 µM

**Q.** What does the source list for C[C@H]1[C@H](C)CC[C@]2(C)CC[C@]3(C)C(=CC(=O)[C@@H]4[C@@]5(C)CC[C@@H](O)[C@](C)(C(=O)NCc6ccccc6)[C@@H]5CC[C@]43C)[C@H]12?
**A.** EC50 [1]: 12.8 µM; EC50 [2]: 10 µM; EC50 [3]: 10.7 µM; EC50 [4]: 7.3 µM; EC50 [5]: 4.9 µM

**Q.** Which results are given for CC(=O)O[C@H]1CC[C@]2(C)[C@H]3C(=O)C=C4[C@@H]5C[C@@](C)(C(=O)N6CCCNCC6)CC[C@]5(C)CC[C@@]4(C)[C@]3(C)CC[C@H]2C1(C)C?
**A.** EC50 [1]: 18.7 µM; EC50 [2]: 12 µM; EC50 [3]: 5.11 µM; EC50 [4]: 10.7 µM; EC50 [5]: 12.3 µM; EC50 [6]: 18.7 µM

**Q.** Which EC50 [1] does the source give for CCN(CC)c1ccc2c(-c3ccccc3C(=O)N3CCCN(C(=O)[C@]45CC[C@@H](C)[C@H](C)[C@H]4C4=CC[C@@H]6[C@@]7(C)CC[C@H](OC(C)=O)C(C)(C)[C@@H]7CC[C@@]6(C)[C@]4(C)CC5)CC3)c3ccc(=[N+](CC)CC)cc-3oc2c1 here?
**A.** 0.04 µM

**Q.** What about the EC50 [2] of the same compound?
**A.** 0.02 µM

**Q.** And the EC50 [3]?
**A.** 0.04 µM

**Q.** And the EC50 [4]?
**A.** 0.03 µM

**Q.** What about the EC50 [5] of the same compound?
**A.** 0.14 µM

**Q.** What about the EC50 [6] of the same compound?
**A.** 0.04 µM

**Q.** With CCN(CC)c1ccc2c(-c3ccccc3C(=O)O[C@H]3CC[C@@]4(C)[C@@H](CC[C@]5(C)[C@@H]4C(=O)C=C4[C@@H]6[C@@H](C)[C@H](C)CC[C@]6(C)CC[C@]45C)[C@@]3(C)C(=O)OCc3ccccc3)c3ccc(=[N+](CC)CC)cc-3oc2c1 as the compound, how does the EC50 [1] read?
**A.** 1.52 µM

**Q.** What about the EC50 [2] of the same compound?
**A.** 1.32 µM

**Q.** What about the EC50 [3] of the same compound?
**A.** 1.71 µM

**Q.** What about the EC50 [4] of the same compound?
**A.** 1.38 µM

**Q.** And the EC50 [5]?
**A.** 1.01 µM

**Q.** Which EC50 [1] does the source give for CCN(CC)c1ccc2c(-c3ccccc3C(=O)N3CCCN(C(=O)[C@]45CCC(C)(C)C[C@H]4C4=CC[C@@H]6[C@@]7(C)CC[C@H](OC(C)=O)C(C)(C)[C@@H]7CC[C@@]6(C)[C@]4(C)CC5)CC3)c3ccc(=[N+](CC)CC)cc-3oc2c1.[Cl-] here?
**A.** 0.03 µM

**Q.** What about the EC50 [2] of the same compound?
**A.** 0.01 µM

**Q.** What about the EC50 [3] of the same compound?
**A.** 0.04 µM

**Q.** And the EC50 [4]?
**A.** 0.03 µM

**Q.** What about the EC50 [5] of the same compound?
**A.** 0.17 µM

**Q.** And the EC50 [6]?
**A.** 0.03 µM

**Q.** What about the Drug uptake [7] of the same compound?
**A.** Active

**Q.** And the selectivity ratio [8]?
**A.** 17

**Q.** For C=C(C)[C@@H]1CC[C@]2(C(=O)O)CC[C@]3(C)[C@H](CC[C@@H]4[C@@]5(C)CC[C@H](O)C(C)(C)[C@@H]5CC[C@]43C)[C@@H]12 [BETULINIC ACID], which EC50 [1] is on record?
**A.** 17.1 µM

**Q.** And the EC50 [6]?
**A.** 18.3 µM
